Assay outcomes from PubChem.
DDE Tn7 FP inh = DD(E)-Tn7 binding inhibition, primary FP screen. FP displacement of FITC-Tn7 peptide from fibrin DD(E); 0% = median of compound wells per plate. inhibition, % at 8.3 µM. 0.13% of 370,000 active. AID 720508;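 active = inhibition above the mean of compounds falling within the control limits plus 3 SD of them, cut at about 14% in these data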
Target sequence (P02675 whole entry, looked up): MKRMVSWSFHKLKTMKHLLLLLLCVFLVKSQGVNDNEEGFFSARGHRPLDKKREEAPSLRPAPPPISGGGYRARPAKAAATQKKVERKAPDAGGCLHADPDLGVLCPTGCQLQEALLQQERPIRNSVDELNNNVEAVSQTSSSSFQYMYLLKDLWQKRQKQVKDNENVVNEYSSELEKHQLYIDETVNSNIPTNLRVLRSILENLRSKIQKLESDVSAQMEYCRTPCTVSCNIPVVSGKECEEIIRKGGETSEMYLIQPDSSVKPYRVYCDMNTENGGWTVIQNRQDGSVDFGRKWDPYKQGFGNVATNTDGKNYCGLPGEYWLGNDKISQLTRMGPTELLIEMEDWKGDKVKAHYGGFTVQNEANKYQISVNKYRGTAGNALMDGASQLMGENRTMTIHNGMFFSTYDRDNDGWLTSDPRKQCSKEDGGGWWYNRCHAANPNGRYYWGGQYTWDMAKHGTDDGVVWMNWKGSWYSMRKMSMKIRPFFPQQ
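Assay system: human fibrin DD(E). Input: DD(E) 2 µM final. Medium: Tris buffer with calcium and detergent, pH 7.8. Compound dosing: single point at 8.3 µM. Timing: 10 min plus 3 h, room temperature. Technique: fluorescence polarization of the labelled Tn7 tracer. Read-out: percent inhibition. Replicates: singlicate testing.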
DNA FID counter = displaces DNA intercalator in HCV helicase counter-screen | DNA fluorescent intercalator displacement, fluorescence | inhibition, % at 7.9 µM | 0.17% of 290,000 active | AID 1845; in the data active = inhibition above about 37%;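 note: higher means more ethidium bromide displaced from hairpin DNA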
PLC-beta3 inh = inhibitors of human phospholipase C beta3. Q01970. Purified PLC-beta3, fluorogenic substrate, fluorescence. inhibition, % at 12.2 µM. 0.18% of 370,000 active. AID 720704; in the data active = inhibition above about 11%
PLC-gamma1 inh = inhibitors of human phospholipase C gamma1 | 0.84% of 370,000 active | purified PLC-gamma1, fluorogenic substrate, fluorescence | AID 720700 | P19174 | inhibition, % at 12.2 µM; in the data active = inhibition above about 9.5%
Tn6 DDE FP = DD(E)-Tn6 binding inhibition, primary FP screen | P02675 | Fibrin DD(E) TRITC-Tn6 fluorescence polarization displacement | inhibition, % at 8.3 µM | 0.21% of 370,000 active | AID 720509;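 active = inhibition above a per-campaign cutoff: mean of compounds within control limits plus 3 SD, cut at about 15% in these data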
Tn7 DDE conf = confirmation of inhibitors of Tn7 binding to human fibrin DD(E); FP displacement of TRITC-Tn7 peptide from DD(E); 0% set at plate's compound-well median; shares compounds with DDE Tn7 FP inh; inhibition, % at 8.3 µM; 5% of 460 active; AID 720628;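 active = inhibition above the campaign cutoff, the mean of compounds within control limits plus 3 SD, cut at about 14% in these data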;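 note: displacers lower polarization since freed probe rises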
Tn7 DDE ctr = counter-screen hit for Tn7 peptide-fibrin DD(E) binding disruption; shares compounds with DDE Tn7 FP inh; TRITC-Tn7 probe displacement, fluorescence polarization; inhibition, % at 8.3 µM; 3% of 460 active; AID 720633;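 active = inhibition above the cutoff, the mean of compounds lying between the control bounds plus 3 SD of those compounds, cut at about 17% in these data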
Of the large screens only hits and unclear results are named; the others gave an inactive call (follow-up assays come after a bar, where shown). Only some compounds are listed: those with a hit (about 1.4% of all), similar ones and a draw of the others.

Cc1ccc(C2CC(=O)Nc3cc4c(cc32)OCO4)o1 (configuration not stated)	DDE Tn7 FP inh 15 | Tn7 DDE conf inactive | Tn7 DDE ctr inactive
CCCCn1c2nc3ccccc3nc2c2c(=O)n(CC(C)C)cnc21	none (no result: DNA FID counter)
Cc1ccc(OCCC(=O)OCC(=O)N2CCN(S(=O)(=O)c3ccc(Cl)cc3)CC2)cc1	DDE Tn7 FP inh 15 (no result: DNA FID counter) | Tn7 DDE conf inactive | Tn7 DDE ctr inactive
COc1ccc([N+](=O)[O-])cc1NC(=O)CSCc1ccccc1C	none
Cc1oncc1C(=O)Nc1cccc(C#N)c1	none
Nc1ccc2nc3c(=O)n(C4CCCCC4)c(=O)[nH]c3nc2c1	DDE Tn7 FP inh 27 | Tn7 DDE conf inactive | Tn7 DDE ctr inactive
COc1ccc(CN(CCC(c2ccccc2)C2CCOC(C)(C)C2)C(C)=O)cc1 (configuration not stated)	none
CC(=O)Nc1ccc(Nc2c3c4c(cccc4n(C)c2=O)C(=O)c2ccccc2-3)cc1	DDE Tn7 FP inh 19 | Tn7 DDE conf inactive | Tn7 DDE ctr inactive
COc1cc(OC)c(CNC2CCCCCC2)cc1Br	DDE Tn7 FP inh 15 | Tn7 DDE conf inactive | Tn7 DDE ctr inactive
CCc1cc2c(SCC(=O)Nc3ccc(Cl)cn3)ncnc2s1	none
COc1ccc(OC)c(/C=C/C(=O)OCC(=O)Nc2nnc(-c3ccccc3)o2)c1	DDE Tn7 FP inh 14 (no result: DNA FID counter) | Tn7 DDE conf inactive | Tn7 DDE ctr inactive
CC(C)CCN1C(=O)c2cccc3c(N)ccc(c23)C1=O	DDE Tn7 FP inh 49 (no result: DNA FID counter) | Tn7 DDE conf inactive | Tn7 DDE ctr inactive
Cc1cc(NC(=O)C2C3C(=O)N(Cc4ccc(Cl)cc4)C(C(=O)NC4CCCCC4)C34C=CC2(C)O4)no1 (configuration not stated)	none
COc1ccccc1NC(=O)CSc1nnc(COc2ccccc2OC)n1C	DDE Tn7 FP inh 14 | Tn7 DDE conf inactive | Tn7 DDE ctr inactive
COCC(=O)Nc1ccc(F)cc1	none
Cn1c(=O)c(NC2CCCCC2)c2c3c(cccc31)C(=O)c1ccccc1-2	DDE Tn7 FP inh 19 | Tn7 DDE conf inactive | Tn7 DDE ctr inactive
COc1ccc(CC(=O)Nc2ccc(C(=O)NC(C)(C)C)cc2)cc1OC	none
CCc1ccc(CNC(=O)c2cc3c(C)nc4ccccc4c3o2)cc1	DDE Tn7 FP inh 14 | Tn7 DDE conf inactive | Tn7 DDE ctr inactive
CCOC(=O)C1(Cc2cccc(F)c2)CCN(Cc2ccon2)CC1	DDE Tn7 FP inh 14 | Tn7 DDE conf inactive | Tn7 DDE ctr inactive
Cc1cc(C(=O)N/N=C/c2ccco2)c2ccccc2n1	none
C=CCn1ccc(=NC=C(C#N)C#N)c2ccccc21	none
COc1ccc(/C=C2\CCc3c2nc2ccccc2c3C(=O)O)cc1OC	DDE Tn7 FP inh 23 | Tn7 DDE conf inactive | Tn7 DDE ctr inactive
COc1ccccc1NC(=S)NC(NC(=O)c1ccco1)C(Cl)(Cl)Cl (configuration not stated)	none
Cc1ccc(-c2csc3ncnc(SCC(N)=O)c23)cc1	DDE Tn7 FP inh 16 | Tn7 DDE conf inactive | Tn7 DDE ctr inactive
COCCN(C(=O)c1ccc(-c2ccc([N+](=O)[O-])cc2)o1)c1c(N)n(CC(C)C)c(=O)[nH]c1=O	DDE Tn7 FP inh 14 (no result: DNA FID counter) | Tn7 DDE conf inactive | Tn7 DDE ctr inactive
COc1cc(C)c(Cl)c(C)c1S(=O)(=O)NCc1ccc2c(c1)OCO2	DDE Tn7 FP inh 16 | Tn7 DDE conf inactive | Tn7 DDE ctr inactive
COc1ccc(C(C)(C)C)cc1NC(=O)c1cncc(Br)c1	DDE Tn7 FP inh 16 | Tn7 DDE conf inactive | Tn7 DDE ctr inactive
Cn1c(=O)c2c(nc(-n3ccnc3)n2C)n(C)c1=O	none
C/C(=N\NC(=O)Cn1cnc2ccccc21)c1cccs1	DDE Tn7 FP inh 17 | Tn7 DDE conf inactive | Tn7 DDE ctr inactive
COc1ccc(Cl)cc1N(C(=O)c1ccco1)C(C(=O)NC1CCCC1)c1cccnc1 (configuration not stated)	none
COCCNc1nc2c(c(=O)n(Cc3ccc(OC)cc3)c(=O)n2C)n1C	none
CCN1C(=O)[C@H]2[C@@H](c3ccc(C)cc3)N3C(=O)N(c4ccc(OC)cc4)C(=O)[C@@]3(C)[C@H]2C1=O	DDE Tn7 FP inh 16 | Tn7 DDE conf inactive | Tn7 DDE ctr inactive
Cc1cc2c(cc1C)C(c1cccc([N+](=O)[O-])c1)CC(=O)N2 (configuration not stated)	DDE Tn7 FP inh 14 | Tn7 DDE conf inactive | Tn7 DDE ctr inactive
Cc1nnc(-c2cnn(C)c2N)n1Cc1ccc2c(c1)OCO2	none
Cc1c(C(c2cccc([N+](=O)[O-])c2O)c2c(C)n(C)n(-c3ccccc3)c2=O)c(=O)n(-c2ccccc2)n1C	none
CCCCc1c(C)c2cc(C)ccc2[nH]c1=O	none
O=C(CSc1nc2ccc(Nc3nc(N4CCOCC4)nc(N4CCOCC4)n3)cc2s1)Nc1ccccc1F	DDE Tn7 FP inh 16 | Tn7 DDE conf inactive | Tn7 DDE ctr inactive
CC(C)c1c(Cl)c(O)c(-c2ccccc2)c(=O)n1-c1ccc(F)cc1	none
COc1cc(C2c3cc4c(cc3OC(NNC(N)=S)C2C)OCO4)cc(OC)c1OC (configuration not stated)	none (no result: DNA FID counter)
CCOc1ccc(C(C)=O)cc1CSc1nnc(-c2ccoc2C)n1N	DDE Tn7 FP inh 16 | Tn7 DDE conf inactive | Tn7 DDE ctr inactive
COc1ccc(N=Nc2nc3ccc(Br)cc3n2C)cc1	DDE Tn7 FP inh 55 | Tn7 DDE conf inactive | Tn7 DDE ctr inactive
CC(C)C1C(C#N)=C(N)SC(N)=C1C#N	DDE Tn7 FP inh 14 | Tn7 DDE conf inactive | Tn7 DDE ctr inactive
Cc1ccc2[nH]c(=O)c(CN(Cc3ccco3)C(=O)c3cccs3)cc2c1	none (no result: DDE Tn7 FP inh, PLC-beta3 inh, PLC-gamma1 inh, Tn6 DDE FP)
CCCCn1c(=O)[nH]c2nc3cc(N)ccc3nc2c1=O	DDE Tn7 FP inh 25 | Tn7 DDE conf inactive | Tn7 DDE ctr inactive
Cc1cc2nc3c(=O)n(CCc4ccccc4)c(=O)[nH]c3nc2cc1N	DDE Tn7 FP inh 23 | Tn7 DDE conf inactive | Tn7 DDE ctr inactive
Cc1ccc(C(C(=O)NCC2CCCO2)N(Cc2ccccc2F)C(=O)Cn2nnc(-c3cccs3)n2)cc1 (configuration not stated)	DDE Tn7 FP inh 19 | Tn7 DDE conf inactive | Tn7 DDE ctr inactive
O=C(CN1C(=O)c2ccccc2C1=O)NNC1=NS(=O)(=O)c2ccccc21	none
CCC(C)[C@H](NC(=O)N1CCCCCC1)C(=O)O (some centres not stated)	none
CCNc1c2c3c(cccc3n(C)c1=O)C(=O)c1ccccc1-2	none (no result: DDE Tn7 FP inh, PLC-beta3 inh, PLC-gamma1 inh, Tn6 DDE FP)
CCCN(C(=O)COC(=O)COc1c(C)cccc1C)c1c(N)n(Cc2ccccc2)c(=O)[nH]c1=O	DDE Tn7 FP inh 14 (no result: DNA FID counter) | Tn7 DDE conf inactive | Tn7 DDE ctr inactive
